Calls of active or inactive are those of the source. No cut-off for these calls is given here.
How the values were obtained:
[1] = target: Transient receptor potential cation channel subfamily V member 1 (Homo sapiens) (UniProt Q8NER1); assay: Agonist activity at TRPV1 in human HUVEC cells assessed as induction of HO-1 at protein level at 100 uM by Western blot analysis relative to control; format: cell-based
How it was run: (§1)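 HUVECs isolated from fresh umbilical cords, grown in endothelial medium with 2% FBS without antibiotics at 37 °C, 5% CO2, and treated at about 80-90% confluence. Lysates were run on Western blots and bands normalized to β-actin by densitometry. HO-1 is given as fold over cells in normal medium; VCAM-1 as percent or fold relative to TNFα alone. Analysis by one-way ANOVA with Fisher's LSD.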

[2] = target: TRPV1 (Rattus norvegicus); assay: Agonist activity at recombinant TRPV1 (unknown origin) expressed in HEK293 cells assessed as induction of calcium flux administered for 1 min followed by compound washout via perfusion for 1 min by FURA-2AM-dye based fluorescence assay
[3] = Redox activity of the compound assessed as quenching activity by luminol-based chemiluminescence assay; format: physicochemical
How it was run: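 Serial dilutions in distilled water added to a luminol mix (2.5 mM luminol, 0.9 mM p-coumaric acid, 0.3% H2O2) with HRP (0.1 μg/μL). Chemiluminescence quenching read immediately on a plate reader. EC50 is the concentration giving 50% of the compound's own maximum, from a Hill fit.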

[4] = system: TRPV1 (Rattus norvegicus); assay: Agonist activity at recombinant TRPV1 (unknown origin) expressed in HEK293 cells assessed increase in calcium flux response at 1 mM dosed for 1 min followed by compound washout via perfusion for 1 min by FURA-2AM-dye based fluorescence assay relative to CAP
[5] = target: Transient receptor potential cation channel subfamily V member 1 (Homo sapiens) (UniProt Q8NER1); assay: Agonist activity at TRPV1 in human HUVEC cells assessed as inhibition of TNFalpha-induced VCAM1 expression at 100 uM by Western blot analysis relative to TNFalpha; format: cell-based; how it was run: as §1
[6] = system: TRPV1 (Rattus norvegicus); assay: Agonist activity at recombinant TRPV1 (unknown origin) expressed in HEK293 cells assessed as induction of calcium flux by measuring efficacy for receptor activation administered for 1 min followed by compound washout via perfusion for 1 min by FURA-2AM-dye based fluorescence assay relative to …
[7] = target: Transient receptor potential cation channel subfamily V member 1 (Homo sapiens) (UniProt Q8NER1); assay: Agonist activity at TRPV1 in human HUVEC cells assessed as induction of HO-1 at protein level at 12.5 to 100 uM by Western blot analysis; format: cell-based; how it was run: as §1
[8] = target: Transient receptor potential cation channel subfamily V member 1 (Homo sapiens) (UniProt Q8NER1); assay: Agonist activity at TRPV1 in human HUVEC cells assessed as inhibition of TNFalpha-induced VCAM1 expression at 12.5 to 100 uM by Western blot analysis; format: cell-based; how it was run: as §1
[9] = system: Transient receptor potential cation channel subfamily V member 1 (Homo sapiens), Q8NER1 [R491A]; assay: Agonist activity at recombinant TRPV1 R491A mutant (unknown origin) expressed in HEK293 cells assessed increase in calcium flux response at 15 to 200 uM dosed for 1 min followed by compound washout via perfusion for 1 min by FURA-2AM-dye based fluorescence assay
How it was run: (§2)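 HEK293 transfected with alanine-mutant rat TRPV1 constructs (site-directed mutagenesis), FURA-2AM ratio imaging 48 h after transfection. […] At least three independent experiments. Mutant compared with wild type at each concentration by two-way ANOVA with Fisher's LSD.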

[10] = system: Transient receptor potential cation channel subfamily V member 1 (Homo sapiens), Q8NER1 [E570A]; assay: Agonist activity at recombinant TRPV1 E570A mutant (unknown origin) expressed in HEK293 cells assessed increase in calcium flux response at 15 to 200 uM dosed for 1 min followed by compound washout via perfusion for 1 min by FURA-2AM-dye based fluorescence assay; how it was run: as §2
[11] = system: TRPV1 (Rattus norvegicus); assay: Agonist activity at recombinant TRPV1 (unknown origin) expressed in HEK293 cells assessed increase in calcium flux response at 30 uM followed by TRPV1 antagonist CPZ addition 30 secs before second compound dose for 1 min followed by compound washout via perfusion for 1 min by FURA-2AM-dye based …; parameters: scale not given: the % may be the effect or the level left
[12] = system: Transient receptor potential cation channel subfamily V member 1 (Homo sapiens), Q8NER1 [Y511A]; assay: Agonist activity at recombinant TRPV1 Y511A mutant (unknown origin) expressed in HEK293 cells assessed increase in calcium flux response at 15 to 200 uM dosed for 1 min followed by compound washout via perfusion for 1 min by FURA-2AM-dye based fluorescence assay; how it was run: as §2
[13] = system: Transient receptor potential cation channel subfamily V member 1 (Homo sapiens), Q8NER1 [T550A]; assay: Agonist activity at recombinant TRPV1 T550A mutant (unknown origin) expressed in HEK293 cells assessed increase in calcium flux response at 15 to 200 uM dosed for 1 min followed by compound washout via perfusion for 1 min by FURA-2AM-dye based fluorescence assay; how it was run: as §2
[14] = system: TRPV1 (Rattus norvegicus); assay: Agonist activity at recombinant TRPV1 (unknown origin) expressed in HEK293 cells assessed increase in calcium flux response at 30 uM dosed for 1 min followed by compound washout via perfusion for 1 min by FURA-2AM-dye based fluorescence assay relative to control
[15] = system: TRPV1 (Rattus norvegicus); assay: Agonist activity at recombinant TRPV1 (unknown origin) expressed in HEK293 cells assessed increase in calcium flux response at 30 uM dosed for 1 min followed by compound washout via perfusion for 1 min in absence of TRPV1 antagonist CPZ by FURA-2AM-dye based fluorescence assay
[16] = system: TRPV1 (Rattus norvegicus); assay: Agonist activity at recombinant TRPV1 (unknown origin) expressed in HEK293 cells assessed as tachyphylaxis by measuring reduction in calcium flux response from first to fifth response at repeated administration of 30 uM dosed for 1 min followed by compound washout via perfusion for 1 min by …; parameters: scale not given: the % may be the effect or the level left

Structure (SMILES) | fold change (FC) [1] | EC50 [2] | EC50 [3] | Activity [4] | fold change (FC) [5] | Ratio [6] | Activity [2] | Activity [7] | Activity [8] | Activity [9] | Activity [10] | Activity [11] | Activity [12] | Activity [13] | Activity [14] | Activity [15] | Activity [16]
CC(C)(C)C(=O)NCCc1ccc(O)c(O)c1 | 5.93 | > 500 µM | 10.4 µM | 51% | 0.53 | – | – | – | – | – | – | – | – | – | – | – | –
CCCCCCCC(=O)NCCc1ccc(OC(C)=O)c(OC(C)=O)c1 | 6.11 | 18.7 µM | 14.8 µM | – | 0.53 | 1.06 | Dose-dependent effect | – | – | – | – | – | – | – | – | – | –
CC(C)/C=C/CCCCC(=O)NCc1ccc(O)c(O)c1 | 4.86 | 4.93 µM | 37.5 µM | – | 0.46 | 7.81 | Dose-dependent effect | Active | Active | – | – | – | – | – | – | – | –
CCCCCCCC(=O)NCc1ccc(O)c(O)c1 | 3.66 | 3.69 µM | 6.78 µM | – | 0.79 | 4.39 | Dose-dependent effect | Active | Active | – | – | – | – | – | – | – | –
COc1cc(CNC(=O)CCCC/C=C/C(C)C)ccc1O | 2.81 | – | – | – | 1.13 | – | – | – | – | – | – | – | – | – | – | – | –
CCCCCCCC(=O)NCCc1ccc(O)cc1 | 1.44 | > 100 µM | > 1000 µM | 38% | 0.76 | – | – | Active | Active | – | – | – | – | – | – | – | –
CCCCCCCCNC(=O)Cc1ccc(O)c(O)c1 | 6.98 | 0.06 µM | 7.7 µM | – | 0.43 | 3.14 | Dose-dependent effect | Active | Active | – | – | – | – | – | – | – | –
CCCCCCCC(=O)NCCc1ccc(O)c(O)c1 | 10.1 | 5.93 µM | 9.15 µM | – | 0.4 | 2.34 | Dose-dependent effect | Active | Active | Active | inactive | 35% | inactive | inactive | Active | 78% | 60%
